Assay [1] concerns the target T1, RAS guanyl-releasing protein 1 (Homo sapiens, UniProt O95267).
T1 sequence (O95267 whole entry): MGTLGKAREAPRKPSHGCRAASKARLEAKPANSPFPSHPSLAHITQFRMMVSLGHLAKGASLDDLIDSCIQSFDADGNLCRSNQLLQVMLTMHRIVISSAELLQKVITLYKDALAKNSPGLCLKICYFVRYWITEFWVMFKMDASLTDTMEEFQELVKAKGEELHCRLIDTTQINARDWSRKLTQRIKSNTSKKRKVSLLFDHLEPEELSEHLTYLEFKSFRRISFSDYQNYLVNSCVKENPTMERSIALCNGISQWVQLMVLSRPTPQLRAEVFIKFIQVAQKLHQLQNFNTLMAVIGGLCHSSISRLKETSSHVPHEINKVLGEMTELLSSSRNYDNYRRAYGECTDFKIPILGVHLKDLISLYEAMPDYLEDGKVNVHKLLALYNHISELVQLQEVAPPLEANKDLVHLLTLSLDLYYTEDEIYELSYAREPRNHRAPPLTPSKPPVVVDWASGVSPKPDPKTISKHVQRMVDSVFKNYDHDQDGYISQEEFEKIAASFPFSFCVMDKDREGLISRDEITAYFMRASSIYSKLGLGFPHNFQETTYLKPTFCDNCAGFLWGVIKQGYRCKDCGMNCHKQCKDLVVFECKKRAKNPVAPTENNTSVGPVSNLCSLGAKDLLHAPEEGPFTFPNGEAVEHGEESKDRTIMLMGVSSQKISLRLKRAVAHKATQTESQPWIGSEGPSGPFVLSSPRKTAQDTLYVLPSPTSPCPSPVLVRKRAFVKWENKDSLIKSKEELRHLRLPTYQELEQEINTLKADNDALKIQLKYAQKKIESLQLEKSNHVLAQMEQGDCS
Description: Displacement of [3H]PDBu from recombinant RasGRP1 C1 domain (unknown origin) after 10 mins by scintillation counting analysis in presence of phosphatidylserine. In a few lines: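 [3H]PDBu binding competition with 100 μg/ml phosphatidylserine present; PKCα and RasGRP1-C1 assayed at 37°C for stability. Values are mean ± SEM of triplicate independent experiments.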
(In general: Displacement assays read how much labelled ligand stays bound in the presence of the test substance.)

Assay [2] has as its target T2, Ras guanyl-releasing protein 3 (Homo sapiens) (UniProt Q8IV61).
T2 sequence (whole entry): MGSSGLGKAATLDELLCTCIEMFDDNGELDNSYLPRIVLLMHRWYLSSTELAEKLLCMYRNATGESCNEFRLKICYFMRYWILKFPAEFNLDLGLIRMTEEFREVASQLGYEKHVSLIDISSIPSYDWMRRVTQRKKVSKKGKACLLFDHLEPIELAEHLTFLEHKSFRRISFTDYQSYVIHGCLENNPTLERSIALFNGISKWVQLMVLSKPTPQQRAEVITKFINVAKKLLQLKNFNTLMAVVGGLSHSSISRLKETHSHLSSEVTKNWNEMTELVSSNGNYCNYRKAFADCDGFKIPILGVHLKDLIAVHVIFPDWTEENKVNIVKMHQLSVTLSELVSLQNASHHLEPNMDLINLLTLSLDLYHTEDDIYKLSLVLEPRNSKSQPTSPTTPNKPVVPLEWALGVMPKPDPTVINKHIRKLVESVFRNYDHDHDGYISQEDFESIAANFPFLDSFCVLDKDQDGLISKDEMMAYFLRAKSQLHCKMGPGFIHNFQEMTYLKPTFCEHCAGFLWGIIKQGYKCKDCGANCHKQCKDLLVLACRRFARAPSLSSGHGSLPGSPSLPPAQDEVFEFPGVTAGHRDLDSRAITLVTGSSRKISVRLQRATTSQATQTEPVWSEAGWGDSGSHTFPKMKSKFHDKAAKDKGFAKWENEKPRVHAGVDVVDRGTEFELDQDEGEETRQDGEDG
Briefly: Activation of RasGRP3 (unknown origin) overexpressed in HEK293 cells assessed as ERK1/2 phosphorylation at 1 to 10 uM after 30 mins by Western blot analysis. The format is cell-based. A general note: A western blot detects proteins with antibodies after separation by electrophoresis.

Assay [3] concerns the target Protein kinase C alpha type (Homo sapiens, UniProt P17252). Description: Binding affinity to recombinant human GFP-tagged PKC-alpha expressed in CHOK1 cells assessed as induction of protein translocation from plasma membrane to internal membrane at 10000 nM after 2 to 5 mins by confocal microscopic analysis. The format is cell-based. As to conditions: CHO-K1. The essentials:
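CHO-K1 cells were transiently transfected with human GFP-PKCα and imaged live by confocal microscopy 24 h later (488 nm excitation, 500–530 nm emission) every 30 s for 30 min after 10 μM ligand. Membrane/cytoplasm intensity ratio from 4 μm2 regions was normalized to time 0. n = 3–6.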

The structures appear in SMILES notation. pKi: −log10 of the molar value. Activity calls are given as the source filed them. The rule behind the calls is not given here.

In general, pKi refers to the Ki on a negative log10 scale, so that one unit is a factor of ten. As to `CCCC(CCC)C(=O)OCC1(CO)C/C(=C\c2cn(C)c3ccccc23)C(=O)O1` (configuration not stated), the pKi in assay [1] is 9.60. Further, the outcome in assay [2] was Active.

Regarding `CCCC(CCC)C(=O)OCC1(CO)C/C(=C\c2cccc3ccn(C)c23)C(=O)O1` (configuration not stated), in assay [1], the negative logarithm of the Ki (pKi) is 9.16.

Turning to `CCCC(CCC)C(=O)OCC1(CO)C/C(=C\c2ccc3c(ccn3C)c2)C(=O)O1` (configuration not stated), the pKi in assay [1] is 9.39.

Take `CCCC(CCC)C(=O)OCC1(CO)C/C(=C\c2cccc3c2ccn3C)C(=O)O1` (configuration not stated): the pKi in assay [1] is 8.81.

Regarding `CCCC(CCC)C(=O)OCC1(CO)C/C(=C\c2ccc3ccn(C)c3c2)C(=O)O1` (configuration not stated), the pKi in assay [1] is 9.06. In assay [3], the outcome was Active.

For the origin of these results see ChEMBL document CHEMBL3286272, “Synthesis, biological, and biophysical studies of DAG-indololactones designed as selective activators of RasGRP” (Bioorg Med Chem, 2014).
